{"source": "paper PMC10422108", "about": "(Journal of Pharmaceutical Analysis, 2023)", "key": {"Lewis lung cancer (LLC)": {"tested_on": "Lewis lung cancer (LLC)", "assay": "Antitumor activity in Lewis lung cancer", "format": "in vivo, C57BL/6J male mice", "conditions": "LLC mice; PTX 25 mg/kg; PTX-R 14.4, 28.8, 57.6 mg/kg; 11 day; versus control"}, "[1]": {"tested_on": "CTL1, OCT1 and OCT2 in LLC cells", "assay": "PTX-R uptake assay with transporter inhibitors", "format": "cell-based, mouse", "conditions": "100 μmol/L HC-3, 60 μmol/L quinidine or 60 μmol/L cimetidine, 10 min", "in_short": "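LLC cells seeded at 2 × 10^5 cells/mL, grown 48 h, PBS-washed. Preincubated 20 min with inhibitor or PBS, then 4.5 μmol/L test compound ± inhibitor for 10 min. Stopped by three cold PBS washes; lysed 30 min in cold MeOH/0.1% FA containing 100 ng/mL docetaxel internal standard. Extract dried, reconstituted in ACN:H2O 1:9, quantified by LC-MS/MS (MRM).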"}}, "data": [{"smiles": "CC(=O)O[C@H]1C(=O)[C@@]2(C)[C@H]([C@H](OC(=O)c3ccccc3)[C@]3(O)C[C@H](OC(=O)[C@H](O)[C@@H](NC(=O)c4ccccc4)c4ccccc4)C(C)=C1C3(C)C)[C@]1(OC(C)=O)CO[C@@H]1C[C@@H]2O", "note": "[PTX, paclitaxel]", "values": [{"measurement": "indices of the spleen and thymus", "setting": "Lewis lung cancer (LLC)", "result": "notably reduced"}, {"measurement": "cellular uptake in presence of transporter inhibitors", "setting": "[1]", "result": "no influence on PTX transport"}]}]}
